Published values pooled from the literature.

Structure (SMILES)	tested on	test	system	setting	quantity	value
Cc1[nH]c(C)c(S(=O)(=O)Nc2ccc(S(F)(F)(F)(F)F)cc2)c1C(=O)N1CCC(F)(F)C1	–	metabolic stability	rat, liver microsomes	–	half-life	17.6 min
N=C(N)NCCC[C@H](NC(=O)[C@H](Cc1ccccc1)NC(=O)[C@H](CCC(N)=O)NC(=O)OCc1ccccc1)C(=O)c1nccs1	–	–	female C57BL/6 mouse, plasma	intranasal, 5 mg/kg	AUC(0-inf)	0.129 µg·h/mL
COc1cc(C(=O)c2nc(-c3cccc4[nH]ccc34)c[nH]2)cc(OC)c1OC	–	chemical stability	PBS	5 µM, pH 6	half-life	> 1020 min
CC(=O)c1c(C)c2cnc(Nc3ccc(C4CCN(CCS(C)(=O)=O)CC4)cn3)nc2n(C2CCCC2)c1=O	–	metabolic stability	rat, liver S9	–	half-life	866 min
CC(C)CC(=O)OC[C@H]1O[C@@](C#N)(c2ccc3c(N)ncnn23)[C@H](O)[C@@H]1O	–	metabolic stability	rat, blood	5 µM, whole blood	half-life	0.761 min
CC(C)=CCC[C@](C)(O[C@@H]1O[C@H](CO)[C@@H](O)[C@H](O)[C@H]1O)[C@H]1CC[C@]2(C)[C@@H]1[C@H](O)C[C@@H]1[C@@]3(C)CC[C@H](O)C(C)(C)[C@@H]3CC[C@]12C	–	–	mouse, plasma	intravenous, 2 mg/kg	AUC(0-t)	1.08 µg·h/mL
Cc1c2ccncc2c(C)c2c1[nH]c1ccccc12	NCI-H187	cell growth or viability, resazurin	–	5 days	IC50	10.7 µM
CC[C@H](C)[C@H](NC(=O)[C@H](Cc1ccccc1)NC(=O)[C@H](CCC(=O)O)NC(=O)[C@H](CCCCN)NC(=O)[C@H](C)NC(=O)[C@H](C)NC(=O)[C@H](CCC(N)=O)NC(=O)CNC(=O)[C@H](CCC(=O)O)NC(=O)[C@H](CC(C)C)NC(=O)[C@H](Cc1ccc(O)cc1)NC(=O)[C@H](CO)NC(=O)[C@H](CO)NC(=O)[C@@H](NC(=O)[C@H](CC(=O)O)NC(=O)[C@H](CO)NC(=O)[C@@H](NC(=O)[C@H](Cc1ccccc1)NC(=O)[C@@H](NC(=O)CNC(=O)[C@H](CCC(=O)O)NC(=O)[C@H](C)NC(=O)N(N)Cc1c[nH]cn1)[C@@H](C)O)[C@@H](C)O)C(C)C)C(=O)N[C@@H](C)C(=O)N[C@@H](Cc1c[nH]c2ccccc12)C(=O)N[C@@H](CC(C)C)C(=O)N[C@H](C(=O)N[C@@H](CCCNC(=N)N)C(=O)NCC(=O)N[C@@H](CCCNC(=N)N)C(=O)NCC(=O)O)C(C)C	–	–	male CD-1 mouse, plasma	intravenous, 1 mg/kg, single dose	AUC(0-inf)	2.4 µg·h/mL
O=C(Nc1ccc([N+](=O)[O-])cc1Cl)c1cc(Cl)ccc1O	HeLa-ACE2	cell growth or viability, ATP luminescence	–	72 h	CC50	8.73 µM
